Test results reported in ChEMBL document CHEMBL3124922, “The antitumor agent PBT-1 directly targets HSP90 and hnRNP A2/B1 and inhibits lung adenocarcinoma growth and metastasis” (J Med Chem, 2014).
Activity calls are given as the source filed them. The calls are words filed in the database; no cut-off is given here.

What was measured:
HSP90 and hnRNPA2/B1 [1] = target: T1, HSP90 and hnRNPA2/B1 (Homo sapiens, UniProt P08238+P22626); experiment: Inhibition of HSP90/hnRNPA2/B1 in human PC9 cells assessed as reduction of slug expression at 0.5 ug/ml after 5 hrs by Western blotting analysis; type: cell-based; settings: PC-9
T1 sequence (P08238 whole entry, looked up): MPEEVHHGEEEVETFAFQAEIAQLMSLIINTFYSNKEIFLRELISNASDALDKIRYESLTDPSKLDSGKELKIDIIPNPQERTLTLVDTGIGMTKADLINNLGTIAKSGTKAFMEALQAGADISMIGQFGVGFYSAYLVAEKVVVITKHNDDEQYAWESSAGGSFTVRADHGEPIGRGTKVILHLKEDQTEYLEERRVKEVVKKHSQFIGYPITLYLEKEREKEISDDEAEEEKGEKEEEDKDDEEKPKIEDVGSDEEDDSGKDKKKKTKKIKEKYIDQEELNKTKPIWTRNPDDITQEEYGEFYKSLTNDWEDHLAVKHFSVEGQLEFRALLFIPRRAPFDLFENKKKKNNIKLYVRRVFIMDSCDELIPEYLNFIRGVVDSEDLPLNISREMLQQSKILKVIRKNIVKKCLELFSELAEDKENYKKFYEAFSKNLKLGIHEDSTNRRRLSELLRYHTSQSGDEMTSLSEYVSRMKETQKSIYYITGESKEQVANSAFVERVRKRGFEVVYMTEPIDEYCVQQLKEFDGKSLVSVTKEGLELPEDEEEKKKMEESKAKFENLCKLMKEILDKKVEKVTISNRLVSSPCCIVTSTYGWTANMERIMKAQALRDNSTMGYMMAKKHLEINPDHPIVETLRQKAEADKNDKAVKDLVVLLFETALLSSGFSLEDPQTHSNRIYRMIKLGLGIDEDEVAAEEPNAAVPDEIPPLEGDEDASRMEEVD
T1 sequence (P22626 whole entry, looked up): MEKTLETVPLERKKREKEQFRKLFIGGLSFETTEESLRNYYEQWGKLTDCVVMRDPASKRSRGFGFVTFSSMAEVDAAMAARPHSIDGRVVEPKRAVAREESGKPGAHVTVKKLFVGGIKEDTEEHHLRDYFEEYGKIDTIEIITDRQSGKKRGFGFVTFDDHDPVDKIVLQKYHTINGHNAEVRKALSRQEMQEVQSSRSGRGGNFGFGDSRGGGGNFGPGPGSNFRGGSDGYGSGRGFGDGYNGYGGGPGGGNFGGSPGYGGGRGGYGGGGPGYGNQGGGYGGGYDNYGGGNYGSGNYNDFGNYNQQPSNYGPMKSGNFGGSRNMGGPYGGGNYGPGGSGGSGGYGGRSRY

HSP90 and hnRNPA2/B1 [2] = target: T1, HSP90 and hnRNPA2/B1; experiment: Inhibition of HSP90/hnRNPA2/B1 in human CL152 cells assessed as upregulation of E-cadherin expression after 5 hrs by Western blotting analysis; type: cell-based
HSP90 and hnRNPA2/B1 [3] = target: T1, HSP90 and hnRNPA2/B1; experiment: Inhibition of HSP90/hnRNPA2/B1 in human CL152 cells assessed as reduction of slug expression at 0.5 ug/ml after 5 hrs by Western blotting analysis; type: cell-based
Summary of the method: (§1)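 CL1-5 or CL152 cells exposed to a range of concentrations for 5 h; Slug (and E-cadherin) detected by Western blot with β-actin as loading control; representative of three experiments.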

HSP90 and hnRNPA2/B1 [4] = target: T1, HSP90 and hnRNPA2/B1; experiment: Inhibition of HSP90/hnRNPA2/B1 in human CL1-5 cells assessed as upregulation of E-cadherin expression after 0.5 to 2 hrs by Western blotting analysis; type: cell-based
HSP90 and hnRNPA2/B1 [5] = target: T1, HSP90 and hnRNPA2/B1; experiment: Inhibition of HSP90/hnRNPA2/B1 in human CL1-5 cells assessed as reduction of slug expression at >0.5 ug/ml up to 5 hrs by Western blotting analysis; type: cell-based; summary of the method: as §1
HSP90 and hnRNPA2/B1 [6] = target: T1, HSP90 and hnRNPA2/B1; experiment: Inhibition of HSP90/hnRNPA2/B1 in human CL1-5 cells assessed as reduction of slug expression at 0.5 ug/ml after 2 hrs by Western blotting analysis; type: cell-based
Summary of the method: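 CL1-5 cells exposed to 0.5 μg/mL for 0.5, 1 or 2 h; Slug in cell extracts detected by Western blot with β-actin as loading control; representative of three experiments.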

CL1-5 [7] = experiment: Reduction of filopodia formation in human CL1-5 cells at 0.1 to 0.75 ug/ml by immunofluorescence staining-based microscopic analysis; type: functional, cell-based
CL1-5 [8] = experiment: Antiinvasive activity against human CL1-5 cells after 20 hrs by matrigel-coated transwell assay; type: functional, cell-based
Summary of the method: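 Transwell chambers (8 μm pores) coated with 5 μg/mL Matrigel; 2.5 × 10^4 cells seeded on top in medium with 10% NuSerum; after 20 h, cells reaching the lower side fixed in methanol, stained with 50 μg/mL propidium iodide and quantified by image analysis. Triplicate samples; mean ± SD of three independent experiments.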

CL1-5 [9] = experiment: Antimigratory activity against human CL1-5 cells assessed as reduction of cell migration at 0.25 ug/ml after 1 to 12 hrs by wound healing assay relative to control; type: functional, cell-based
Summary of the method: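 Cells grown to near-confluence in 6 cm dishes, monolayer scratched with a pipet tip, debris washed off with PBS; incubated at 37 °C and photographed at 0, 4, 8 and 12 h. Cells migrating into the cell-free zone counted. Triplicate samples, at least three independent experiments, mean ± SD.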

CL1-5 [10] = experiment: Antitumor activity against human CL1-5 cells xenografted in Balb/c nu/nu mouse assessed as subcutaneously implanted tumor growth inhibition at 10 mg/kg/day, ip administered 3 times per week measured 2 times per week for 28 days; type: functional, organism-based
Summary of the method: (§2)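 Six-week-old male BALB/c nu/nu mice (SPF) given 1 × 10^6 CL1-5 cells s.c. in the right flank; at 100 mm^3 tumor volume (5–8 days), six mice per group randomized to compound 10 mg/kg/day or vehicle i.p. three times weekly. Volume from calipers as 0.5W²L; tumor volume and body weight recorded twice weekly.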

CL1-5 [11] = experiment: Antitumor activity against human CL1-5 cells xenografted in Balb/c nu/nu mouse assessed as orthotopic tumor growth inhibition at 10 mg/kg/day, ip administered 3 times per week measured 2 times per week for 28 days; type: functional, organism-based
Summary of the method: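 CL1-5 cells inoculated into the pleural cavity of 6-week-old BALB/c nu/nu mice (n = 6 per group); i.p. dosing with compound or DMSO vehicle three times weekly from day 5. At 28 days mice killed by CO2, organs formalin-fixed; tumor volume in excised lungs and metastatic nodule counts taken, mean ± SD of six mice.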

Mus musculus = experiment: Toxicity in Balb/c nu/nu mouse xenografted with human CL1-5 cells at 10 mg/kg, ip qd administered 3 times per week measured 2 times per week for 28 days; type: organism-based; set-up: dose 10 mg/kg, route intraperitoneal; settings: in vivo, 672 h; summary of the method: as §2
HSP90 and hnRNPA2/B1 [12] = target: T1, HSP90 and hnRNPA2/B1; experiment: Inhibition of HSP90/hnRNPA2/B1 in human CL1-5 cells assessed as reduction of slug expression at 0.25 ug/ml up to 5 hrs by Western blotting analysis; type: cell-based; summary of the method: as §1
CL1-5 [13] = experiment: Binding affinity to HSP70 in human CL1-5 cell lysate after 1 hr by affinity chromatographic analysis; type: cell-free
Summary of the method: (§3)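 CL1-5 lysate (10 mg protein; Tris pH 8.0 lysis buffer) held with or without 1 mM free ligand for 1 h, then loaded at 4 °C onto Sepharose 4B carrying the coupled ligand, with uncoupled beads as control. Washed with T buffer, eluted with 4 M urea/1 M NaCl; flow-through, wash and eluate probed by Western blot for HSP90, hnRNP A2/B1, HSP70 and β-actin.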

HSP90 and hnRNPA2/B1 [14] = target: T1, HSP90 and hnRNPA2/B1; experiment: Binding affinity to HSP90/hnRNPA2/B1 in human CL1-5 cell lysate after 1 hr by affinity chromatographic analysis; type: cell-free; summary of the method: as §3
HSP90 and hnRNPA2/B1 [15] = target: T1, HSP90 and hnRNPA2/B1; experiment: Inhibition of HSP90/hnRNPA2/B1 in human CL1-5 cells assessed as reduction of slug expression at >0.5 ug/ml after 24 hrs by Western blotting analysis; type: cell-based
HSP90 and hnRNPA2/B1 [16] = target: T1, HSP90 and hnRNPA2/B1; experiment: Inhibition of HSP90/hnRNPA2/B1 in human CL1-5 cells; type: cell-based

| inhibition (HSP90 and hnRNPA2/B1 [1]) | inhibition (HSP90 and hnRNPA2/B1 [2]) | inhibition (HSP90 and hnRNPA2/B1 [3]) | inhibition (HSP90 and hnRNPA2/B1 [4]) | inhibition (HSP90 and hnRNPA2/B1 [5]) | inhibition (HSP90 and hnRNPA2/B1 [6]) | inhibition (HSP90 and hnRNPA2/B1 [12]) | Activity (HSP90 and hnRNPA2/B1 [14]) | inhibition (HSP90 and hnRNPA2/B1 [15]) | IC50 (HSP90 and hnRNPA2/B1 [16]) | Compound | Activity (CL1-5 [7]) | Activity (CL1-5 [8]) | Activity (CL1-5 [9]) | TGI (CL1-5 [10]) | TGI (CL1-5 [11]) | Activity (Mus musculus) | Activity (CL1-5 [13]) |
| --- | --- | --- | --- | --- | --- | --- | --- | --- | --- | --- | --- | --- | --- | --- | --- | --- | --- |
| Active | Dose-dependent effect | Active | Dose-dependent effect | Active | Active | – | – | – | – | COc1ccc2c(CN3CCC(CO)CC3)cc3cc4c(cc3c2c1)OCO4 | Active | Dose-dependent effect | Active | Active | Active | Non-toxic | – |
| – | – | – | – | – | – | inactive | Active | Active | 0.5 µg/mL | Cl.Cl.NCCOCCOCCOCCOc1ccc2c(CN3CCC(CO)CC3)cc3cc4c(cc3c2c1)OCO4 | – | – | – | – | – | – | inactive |
